# How the values were obtained:
# HeLa [1] = assay: In vitro anticellular activity expressed as inhibitory concentration for the growth of human uterine cervix carcinoma HeLa S3 cells for a period of 1 hour; type: functional, cell-based
# How it was run: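 HeLa S3 cells seeded at 2 × 10^4/well and precultured 24 h at 37 °C, 5% CO2. Pulse exposure: compound for 1 h, washed with Ca/Mg-free PBS, then grown 71 h in fresh medium. Cells detached with 0.05% trypsin/0.02% EDTA in PBS and counted electronically. IC50 is the concentration giving 50% growth inhibition.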
# HeLa [2] = assay: In vitro anticellular activity expressed as inhibitory concentration for the growth of HeLa S3 cells for a period of 72 hour; type: functional, cell-based; conditions: Homo sapiens
# How it was run: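 HeLa S3 cells, 2 × 10^4 per well, precultured 24 h at 37 °C in 5% CO2, then exposed continuously to compound for 72 h. Cells detached with PBS(–) containing 0.05% trypsin and 0.02% EDTA and counted electronically. IC50 is the concentration giving 50% inhibition of cell growth.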
# Mus musculus [3] = assay: Treated/Control value was measured in mice(implanted subcutaneously with sarcoma 180 cells) at the dose of 4 mg/kg; type: functional
# How it was run: (§1)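 Adult male ddY mice, five per group, implanted sc at the axillary region with passaged sarcoma 180 cells. Drug given iv starting 1 day after inoculation. Tumor length and width measured; volume = length × width²/2. T/C is mean tumor volume of treated over control. Effective if T/C ≤42% with Mann–Whitney U p < 0.05.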
# Mus musculus [4] = assay: Treated/Control value was measured in mice(implanted subcutaneously with sarcoma 180 cells) at the dose of 8 mg/kg; type: functional; how it was run: as §1
# Mus musculus [5] = assay: Treated/Control value was measured in mice(implanted subcutaneously with sarcoma 180 cells) at the dose of 0.13 mg/kg; type: functional; how it was run: as §1
# Mus musculus [6] = assay: Treated/Control value was measured in mice(implanted subcutaneously with sarcoma 180 cells) at the dose of 2 mg/kg; type: functional; how it was run: as §1
IC50 (HeLa [1]) [nM],IC50 (HeLa [2]) [nM],SMILES,T/C (Mus musculus [3]),T/C (Mus musculus [4]),T/C (Mus musculus [5]),T/C (Mus musculus [6])
51,8.3,CCCOc1ccc(/C=C/C(=O)N2C[C@H]3C[C@@]34C2=CC(=O)c2[nH]c(C)c(C(=O)OC)c24)cc1,–,–,–,–
> 100,50,CCCCCOc1ccc(/C=C/C(=O)N2C[C@H]3C[C@@]34C2=CC(=O)c2[nH]c(C)c(C(=O)OC)c24)cc1,–,–,–,–
33,2.3,COC(=O)c1c(C)[nH]c2c1[C@@]13C[C@@H]1CN(C(=O)/C=C/c1ccc(C)cc1)C3=CC2=O,–,–,–,–
10000,> 1000,COC(=O)c1c(C)[nH]c2c1C1C(=CC2OC(=O)N(C)C)N(C(=O)/C=C/c2ccc(OC)c(OCC(=O)O)c2)C[C@H]1CBr (some centres undefined),0.72,–,–,–
3,1.6,COC(=O)c1c(C)[nH]c2c1[C@@]13C[C@@H]1CN(C(=O)/C=C/c1ccc(OC)c(OCCCN(C)C)c1)C3=CC2=O,–,–,–,–
9.5,2.3,CCN(CC)c1cc(/C=C/C(=O)N2C[C@H]3C[C@@]34C2=CC(=O)c2[nH]c(C)c(C(=O)OC)c24)ccc1OC,–,–,–,–
51,3.8,CCc1ccc(/C=C/C(=O)N2C[C@H]3C[C@@]34C2=CC(=O)c2[nH]c(C)c(C(=O)OC)c24)cc1,–,–,–,–
13,0.81,COC(=O)c1c(C)[nH]c2c1[C@@]13C[C@@H]1CN(C(=O)/C=C/c1ccc(OCc4ccc(OC)cc4)cc1)C3=CC2=O,–,–,–,–
39,7.5,C=CCOc1ccc(/C=C/C(=O)N2C[C@H]3C[C@@]34C2=CC(=O)c2[nH]c(C)c(C(=O)OC)c24)cc1,–,–,–,–
2,0.74,COC(=O)c1c(C)[nH]c2c1[C@@]13C[C@@H]1CN(C(=O)/C=C/c1ccc(OC)c(OCCCN=[N+]=[N-])c1)C3=CC2=O,–,–,–,–
0.5,0.16,COC(=O)c1c(C)[nH]c2c1[C@@]13C[C@@H]1CN(C(=O)c1cc4cc(OC)c(OC)c(OC)c4[nH]1)C3=CC2=O,–,–,–,–
19,3.5,COC(=O)c1c(C)[nH]c2c1[C@@]13C[C@@H]1CN(C(=O)/C=C/c1ccc(O)cc1)C3=CC2=O,–,–,–,–
7.4,2.3,COC(=O)c1c(C)[nH]c2c1[C@@]13C[C@@H]1CN(C(=O)/C=C/c1ccc(OC)c(OCC(=O)OC(C)(C)C)c1)C3=CC2=O,–,–,–,–
2100,280,CCN(CC)c1cc(/C=C/C(=O)N2C[C@@H](CBr)C3C2=CC(OC(=O)N2CCN(C)CC2)c2[nH]c(C)c(C(=O)OC)c23)ccc1OC.Cl (some centres undefined),–,0.2,–,–
1200,61,COC(=O)c1c(C)[nH]c2c1C1C(=CC2OC(=O)N2CCN(CC(=O)NC(C)C)CC2)N(C(=O)/C=C/c2ccc(OC)cc2)C[C@H]1CBr.Cl (some centres undefined),–,0.12,–,–
290,30,COC(=O)c1c(C)[nH]c2c1C1C(=CC2OC(=O)N2CCN(C)CC2)N(C(=O)/C=C/c2ccc(OC)c(N)c2)C[C@H]1CBr.Cl (some centres undefined),–,0.39,–,–
290,30,COC(=O)c1c(C)[nH]c2c1C1C(=CC2OC(=O)N2CCN(C)CC2)N(C(=O)/C=C/c2ccc(OC)c(OCCCN)c2)C[C@H]1CBr.Cl (some centres undefined),–,–,0.77,–
1000,224,COC(=O)c1c(C)[nH]c2c1C1C(=CC2OC(=O)N2CCC(N3CCCCC3)CC2)N(C(=O)/C=C/c2ccc(OC)cc2)C[C@H]1CBr.Cl (some centres undefined),0.17,–,–,–
430,52,COC(=O)c1c(C)[nH]c2c1C1C(=CC2OC(=O)N2CCN(C)CC2)N(C(=O)/C=C/c2ccc(OC)c(N(C)C)c2)C[C@H]1CBr.Cl (some centres undefined),–,–,–,0.13
1800,37,COC(=O)c1c(C)[nH]c2c1C1C(=CC2OC(=O)N2CCN(C)CC2)N(C(=O)/C=C/c2ccc(OC)cc2)C[C@H]1CBr.Cl (some centres undefined),0.2,–,–,–

SMILES,IC50 (HeLa [1]) [nM],IC50 (HeLa [2]) [nM],T/C (Mus musculus [3]),T/C (Mus musculus [4]),T/C (Mus musculus [5]),T/C (Mus musculus [6])
COC(=O)c1c(C)[nH]c2c1[C@@]13C[C@@H]1CN(C(=O)/C=C/c1ccc(OC)cc1)C3=CC2=O,7,0.94,–,–,–,–
COC(=O)c1c(C)[nH]c2c1[C@@]13C[C@@H]1CN(C(=O)/C=C/c1ccc(OC)c(N)c1)C3=CC2=O,2.1,0.53,–,–,–,–
COC(=O)c1c(C)[nH]c2c1[C@@]13C[C@@H]1CN(C(=O)/C=C/c1ccc(N(C)C)cc1)C3=CC2=O,12,1.6,–,–,–,–
COC(=O)c1c(C)[nH]c2c1[C@@]13C[C@@H]1CN(C(=O)/C=C/c1ccc(OC)c(OCCCN)c1)C3=CC2=O,5.9,1.4,–,–,–,–
COC(=O)c1c(C)[nH]c2c1[C@@]13C[C@@H]1CN(C(=O)/C=C/c1ccc(NC(=O)OC(C)(C)C)cc1)C3=CC2=O,4,0.56,–,–,–,–
COC(=O)c1c(C)[nH]c2c1[C@@]13C[C@@H]1CN(C(=O)/C=C/c1ccc(N)cc1)C3=CC2=O,32,2.6,–,–,–,–
COC(=O)COc1cc(/C=C/C(=O)N2C[C@H]3C[C@@]34C2=CC(=O)c2[nH]c(C)c(C(=O)OC)c24)ccc1OC,1.3,0.86,–,–,–,–
COC(=O)c1c(C)[nH]c2c1[C@@]13C[C@@H]1CN(C(=O)/C=C/c1ccc(OC)c(N(C)C)c1)C3=CC2=O,2.5,0.92,–,–,–,–

# Reference: ChEMBL document CHEMBL1130435, “Synthesis and antitumor activity of duocarmycin derivatives: A-ring pyrrole compounds bearing cinnamoyl groups” (J Med Chem, 1997)
